XiGFP reactiv: X-chromosome reactivation activator. XiGFP mouse fibroblasts, % GFP-positive cells imaging, 3 d; cells co-treated with 5-aza-dC sensitizer; scaled so ellipticine positive control = 100%. activation, % at 7.58 µM. 360,000 compounds, 0.055% hits. AID 743238;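 active = mean normalized replicate activation at least 10% and every replicate at or above 10%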;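 also: 0% = median of on-plate neutral control wells and 100% = ellipticine 6 µM median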
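Material: XiGFP fibroblasts, SV40-immortalized. Buffer or medium: DMEM plus 5-aza-dC sensitizer. Compound: single concentration per compound, delivered by pin transfer. Times: 3 days compound exposure. Controls: ellipticine 6 µM.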
NadD block: blocks S. aureus nicotinate mononucleotide adenylyltransferase. 360,000 compounds, 0.78% hits. AID 602399. purified NadD enzyme, colorimetric absorbance read-out. inhibition, % at 20 µM; in the data active = inhibition above about 26%
ABHD5-PLIN5 inh: ABHD5-PLIN5 protein interaction inhibition; AID 602281; Q00G26+Q8WTS1; 360,000 compounds, 0.78% hits; inhibition, % at 4 µM; Split G. princeps luciferase complementation, luminescence, 4 h;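 active = inhibition above the mean inhibition across every tested compound plus 3 SD, cut at about 22% in these data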;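 also: 0% = DMSO only wells and the 100% control is not disclosed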
Rin1 Abl inh: inhibitors of human Rin1-Abl protein interaction. inhibition, % at 7.35 µM. TR-FRET Rin1/Abl binding, biochemical. 360,000 compounds, 0.4% hits. AID 588664; in the data active = inhibition above about 5%, passing the limit was not always enough
Target sequence (P00519 whole entry, looked up): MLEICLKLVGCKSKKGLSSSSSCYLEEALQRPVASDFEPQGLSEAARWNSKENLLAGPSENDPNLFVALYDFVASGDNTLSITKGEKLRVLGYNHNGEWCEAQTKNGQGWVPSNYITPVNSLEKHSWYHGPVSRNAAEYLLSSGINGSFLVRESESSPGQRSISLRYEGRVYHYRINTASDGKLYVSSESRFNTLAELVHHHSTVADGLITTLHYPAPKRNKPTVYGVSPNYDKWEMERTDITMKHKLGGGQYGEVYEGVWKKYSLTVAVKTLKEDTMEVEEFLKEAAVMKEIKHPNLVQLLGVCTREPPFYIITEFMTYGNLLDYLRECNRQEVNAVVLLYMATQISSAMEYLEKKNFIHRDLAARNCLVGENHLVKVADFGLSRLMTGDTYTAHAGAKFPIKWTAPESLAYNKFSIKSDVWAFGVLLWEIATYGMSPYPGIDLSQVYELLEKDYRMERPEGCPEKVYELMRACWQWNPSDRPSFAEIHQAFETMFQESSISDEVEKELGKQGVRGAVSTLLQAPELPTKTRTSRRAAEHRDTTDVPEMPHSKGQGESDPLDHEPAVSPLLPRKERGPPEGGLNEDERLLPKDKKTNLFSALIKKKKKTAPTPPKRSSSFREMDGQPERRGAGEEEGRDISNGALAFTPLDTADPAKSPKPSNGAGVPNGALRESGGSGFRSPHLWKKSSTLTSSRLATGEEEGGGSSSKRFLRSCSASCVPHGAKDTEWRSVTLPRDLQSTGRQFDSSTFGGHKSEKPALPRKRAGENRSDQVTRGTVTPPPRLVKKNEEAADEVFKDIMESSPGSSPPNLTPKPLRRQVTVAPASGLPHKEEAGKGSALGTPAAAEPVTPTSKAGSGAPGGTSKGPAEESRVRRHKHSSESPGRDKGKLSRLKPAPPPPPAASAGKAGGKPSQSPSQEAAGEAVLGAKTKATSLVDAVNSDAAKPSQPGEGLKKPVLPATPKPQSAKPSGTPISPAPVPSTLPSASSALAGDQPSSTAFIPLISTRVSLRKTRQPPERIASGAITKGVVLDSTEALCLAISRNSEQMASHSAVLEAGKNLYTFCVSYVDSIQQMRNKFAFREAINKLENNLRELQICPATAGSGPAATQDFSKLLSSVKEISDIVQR
Target sequence (Q13671 whole entry, looked up): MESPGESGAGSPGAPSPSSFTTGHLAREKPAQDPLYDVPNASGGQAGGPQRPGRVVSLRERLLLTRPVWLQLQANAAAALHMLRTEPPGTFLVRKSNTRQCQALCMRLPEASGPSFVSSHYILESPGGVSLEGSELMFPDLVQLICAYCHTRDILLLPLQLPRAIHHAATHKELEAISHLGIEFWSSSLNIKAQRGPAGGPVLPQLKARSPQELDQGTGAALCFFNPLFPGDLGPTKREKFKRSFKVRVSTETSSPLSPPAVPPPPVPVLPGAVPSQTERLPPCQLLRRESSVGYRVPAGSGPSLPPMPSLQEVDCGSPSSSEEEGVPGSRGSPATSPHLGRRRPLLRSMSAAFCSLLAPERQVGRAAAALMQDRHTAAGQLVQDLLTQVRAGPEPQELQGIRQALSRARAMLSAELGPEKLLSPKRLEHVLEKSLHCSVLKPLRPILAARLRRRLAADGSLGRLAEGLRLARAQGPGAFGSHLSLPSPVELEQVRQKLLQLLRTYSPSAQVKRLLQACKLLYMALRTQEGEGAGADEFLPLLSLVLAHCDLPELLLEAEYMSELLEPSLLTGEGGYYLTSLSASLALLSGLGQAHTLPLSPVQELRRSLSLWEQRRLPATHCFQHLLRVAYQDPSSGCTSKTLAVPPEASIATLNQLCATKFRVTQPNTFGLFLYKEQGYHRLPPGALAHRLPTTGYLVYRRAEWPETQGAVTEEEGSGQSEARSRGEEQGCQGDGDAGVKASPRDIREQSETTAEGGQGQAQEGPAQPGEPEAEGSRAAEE
Rpn11 block: inhibitors of human proteasome Rpn11. inhibition, % at 20 µM. human 26S proteasome, Ub4-pepOG fluorescence polarization; 20S core pre-blocked with epoxomicin. 360,000 compounds, 0.59% hits. O00487. AID 588493;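 active = inhibition at 20 µM, scaled to each plate's controls, above about 33%, limit read from the data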
NadD inh conf: NadD (S. aureus) inhibition, single concentration confirmation. inhibition, % at 20 µM. shares compounds with NadD block. 2,000 compounds, 13% hits. purified S. aureus NadD, colorimetric enzyme assay; in the data active = inhibition mostly above about 42%, no sharp cut-off; inactive = mostly below about 42%
Numbers without * were called inactive; nt = no result shown; ! = a repeat was not active. Most compounds without a hit are left out; they make up all but 1.9% or so of the library.

SMILES	XiGFP reactiv	NadD block	ABHD5-PLIN5 inh	Rin1 Abl inh	Rpn11 block	NadD inh conf
Cc1cccc(N2CCN(C(=O)c3ccc4c(c3)NC(=O)C(CSCc3cccc(F)c3)N4)CC2C)c1 (stereo unspecified)	1	49*	-12	4	nt	70*
COc1ccccc1-c1cnc2c(c1)C(=O)N([C@@H](C)CO)C[C@@H](C)[C@@H](CN(C)Cc1ccncc1)O2	-1	nt	nt	nt	nt	nt
C[C@@H]1CN([C@@H](C)CO)C(=O)c2cc(NC(=O)CCC(F)(F)F)ccc2O[C@@H](C)CCCCO[C@@H]1CN(C)CC1CCCCC1	0	nt	nt	nt	nt	nt
Cc1cccc(-c2ccc(C3[C@@H]4CN(C(=O)C5CCCCC5)C[C@H]3N4)cc2)c1 (stereo partly specified)	0	nt	nt	nt	nt	nt
O=C(CNc1cccc2ccccc12)N/N=C/C(Br)=C/c1ccccc1	nt	45*	10	2	8	24
O=C(O)c1cccc(NC(=S)NC(NC(=O)c2ccccc2[N+](=O)[O-])C(Cl)(Cl)Cl)c1 (stereo unspecified)	0	-4	2	4	-7	nt
O=C1NC[C@@H](CCCCN2C[C@H](Cc3ccc(O)cc3)N(CCC3CCCCC3)C(=O)C2=O)N(CC2CCCCC2)C1=O	0	44*	-51	nt	nt	47*
Cc1cccc(C(=O)N=c2c(C#N)cc3c(=O)n4cccc(C)c4nc3n2Cc2ccco2)c1	0	42*	50*!	1	-20	30
C[C@H]1CCCCO[C@H](CN(C)C(=O)Cc2ccccc2)[C@@H](C)CN([C@@H](C)CO)C(=O)c2cc(N(C)C)ccc2O1	-1	nt	nt	nt	nt	nt
COC(=O)Cn1c(=NC(=O)c2sc3ccccc3c2Cl)sc2cc(S(N)(=O)=O)ccc21	0	37*	6	-15	-9	7
C/C=C/c1ccc([C@@H]2[C@H](CO)N(C(C)=O)C23CN(C(=O)c2ccc(F)cc2)C3)cc1	0	nt	nt	nt	nt	nt
Cc1ccc(Cn2c(C(CO)Nc3nc(-c4ccc(Cl)c([N+](=O)[O-])c4)cs3)nc3ccccc32)cc1 (stereo unspecified)	0	51*	-5	0	-2	41
COc1cc(/C=C2\C(=N)N3N=C(S(C)(=O)=O)SC3=NC2=O)ccc1OC(=O)c1cccs1	0	15	5	-5	10	nt
C[C@@H]1CN(C)C(=O)c2cc(NS(C)(=O)=O)ccc2O[C@@H]1CN(C)C	0	nt	nt	nt	nt	nt
Cc1ccc(C)c(N(CC(=O)NC2CCCC2)C(=O)c2cc3cc4cccc(C)c4nc3s2)c1	nt	32*	1	-2	-5	12
S=c1[nH]nc(Nc2cccc3ccccc23)s1	0	37*	-17	-2	-7	44
O=C(c1ccc(OCCN2CCCCC2)cc1)c1c(-c2ccc(O)cc2)sc2cc(O)ccc12	1	33*	11	-3	6	-3
COc1ccc(-c2c/c(=N\c3nc(-c4ccccc4)c(C)s3)c3ccccc3o2)cc1O	nt	39*	3	-3	26	18
Clc1ccc(C2=NCCN2)cc1	0	-3	-8	2	6	nt
COc1ccc(-c2cc(C(=O)Nc3cccc(S(=O)(=O)NCc4ccco4)c3)c3ccccc3n2)cc1OC	0	58*	10	0	13	45*
C/C=C/c1ccc([C@H]2[C@H](CO)N(S(=O)(=O)Cc3ccccc3)C23CN(C(=O)C2CC2)C3)cc1	0	nt	nt	nt	nt	nt
COCCCNC(=O)C[C@H]1C[C@H](C(=O)N2CCOCC2)[C@@]2(C)c3[nH]c4cc(-c5ccco5)ccc4c3CCN2C1=O	0	-2	9	-3	5	nt
O=C(N/N=C/c1coc2ccccc2c1=O)c1cn(-c2ccccc2)nc1-c1ccc(F)cc1	0	34*	-2	-9	1	2
Cc1cccc(N2CC(C(=O)Nc3nnc(SCC(=O)Nc4nccs4)s3)CC2=O)c1 (stereo unspecified)	0	62*	1	0	30	7
S=c1nc[nH]c2c1sc1nc(-c3ccccc3)c3c(c12)CCCC3	0	40*	2	-4	8	-2
SMILES	XiGFP reactiv	NadD block	ABHD5-PLIN5 inh	Rin1 Abl inh	Rpn11 block	NadD inh conf
COc1ccccc1NC(=O)N[C@H]1C=C[C@H](CC(=O)NCc2ccc(Cl)c(Cl)c2)O[C@@H]1CO	0	nt	nt	nt	nt	nt
COc1cc2c3nnc(-c4ccc(F)cc4)c-3cn(Cc3ccc(F)cc3)c2cc1OC	3	17	3	-5	32	nt
C[C@@H]1CN([C@H](C)CO)C(=O)Cc2cc(NC(=O)Nc3cccc4ccccc34)ccc2O[C@@H]1CN(C)Cc1ccc(C(=O)Nc2ccccc2N)cc1	1	nt	nt	nt	nt	nt
C[C@H](CO)N1C[C@H](C)[C@@H](CN(C)Cc2ccc(Cl)c(Cl)c2)OCCCC[C@H](C)Oc2ccc(NC(=O)Nc3ccccc3)cc2C1=O	1	nt	nt	nt	nt	nt
CO[C@H]1CN(C)C(=O)c2cc(NC(C)=O)ccc2OC[C@@H](C)N(CC2CCCCC2)C[C@H]1C	1	nt	nt	nt	nt	nt
Oc1ccc(C[C@H]2CN([C@@H](Cc3ccc(O)cc3)CN3CCC[C@@H]3CN3C(=S)NC[C@@H]3Cc3ccccc3)C(=S)N2CCc2ccccc2)cc1	0	40*	27*	3	-1	32
CCS(=O)(=O)N1CC(=O)N2[C@@H](CO)[C@H](c3ccc(-c4ccccc4C)cc3)[C@@H]2C1	0	nt	nt	nt	nt	nt
O=C1Nc2ccccc2N=C(c2ccc3c(c2)OCO3)C1N(C(=O)c1ccc2ccccc2c1)C1CC1 (stereo unspecified)	1	35*	4	0	18	22
COc1ccccc1NC(=O)Cn1cnc2sc(C(=O)Nc3cc(OC)c(OC)c(OC)c3)c(C)c2c1=O	0	-3	-2	0	-1	nt
N#C/C(=C\c1ccc(Oc2ccc(C(F)(F)F)cc2[N+](=O)[O-])cc1)c1nc2ccccc2[nH]1	nt	40*	3	-2	15	11
CN(C)S(=O)(=O)c1ccc(C(=O)Nc2cc(S(=O)(=O)Nc3ccccc3Cl)ccc2N2CCCCC2)cc1	0	29*	4	0	15	32
Cc1cc(C)nc(NC(=NCCc2c[nH]c3ccccc23)NC(=O)Nc2ccccc2)n1	0	19	2	0	-9	nt
COc1ccc(Oc2c(OC)cc(NCc3ccc(CN)cc3)c3ncccc23)cc1	0	70*	-4	-2	20	66*
CC(C)NC(=O)Nc1ccc2c(c1)C(=O)N([C@@H](C)CO)C[C@H](C)[C@H](CN(C)S(C)(=O)=O)O2	-1	nt	nt	nt	nt	nt
Cc1ccc(-c2n[nH]c(=S)n2/N=C/C=C/c2ccccc2[N+](=O)[O-])cc1	nt	35*	-1	-4	1	20
Cn1c2ccccc2c2cc(/C=N/NC(=O)c3cc(O)ccc3O)ccc21	0	49*	-6	3	16	52*

Screening data: PubChem, several laboratories
